# High-throughput results (PubChem)
# SIRT5 inh: sirtuin-5 (human) deacylase inhibition; Q9NXA8; Purified SirT5, succinyl-peptide AMC, trypsin-coupled fluorescence; inhibition, % at 15 µM; 330,000 tested, 1.1% active; AID 652115; in the data active = inhibition above about 15%; inconclusive = no clear call, values can overlap the other calls
# Target sequence (Q9NXA8 whole entry, looked up): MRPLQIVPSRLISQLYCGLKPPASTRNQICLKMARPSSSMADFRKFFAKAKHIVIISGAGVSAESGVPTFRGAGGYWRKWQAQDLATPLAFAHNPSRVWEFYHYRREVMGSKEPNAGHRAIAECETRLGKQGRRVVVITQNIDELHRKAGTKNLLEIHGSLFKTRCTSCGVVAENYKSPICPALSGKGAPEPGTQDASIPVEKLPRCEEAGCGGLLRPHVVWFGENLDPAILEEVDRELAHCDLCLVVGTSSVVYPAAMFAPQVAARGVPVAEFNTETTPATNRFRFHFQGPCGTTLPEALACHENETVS
# DENV2 CPE: inhibitors of DENV2 cytopathic effect. DENV2-infected cells, cytopathic effect rescue, plate reader. CPE inhibition, % at 9.99 µM. 350,000 tested, 1.7% active; in the data active = CPE inhibition above about 20%, passing the limit was not always enough; inconclusive = no clear call, values can overlap the other calls; tested in BHK-21 cells
# E-sel inducer: induces E-selectin expression in human endothelial cells; HUVEC E-selectin immunofluorescence imaging; normalized: neutral wells 0, TNF-alpha wells 100; activation, % at 7.58 µM; 260,000 tested, 0.37% active;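 active = mean E-selectin-positive cell signal at least 10% of the positive control, reached in at least 60% of replicates, without over 20% cell loss; inconclusive = no rule given, readout overlaps actives, possibly toxicity-flagged; inactive = the rest, including those meeting only one limit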
#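 Test system: HUVEC; input: 3,000 HUVEC/well; measured by: immunofluorescence imaging; read-out: % PE-positive cells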
# Hits are given with their value; – = inactive; ? = inconclusive; · = no result shown; ! = not active in a repeat. Compounds with a hit are over-represented: about 2.9% of the library has one in this group of screens.
SMILES,SIRT5 inh,DENV2 CPE,E-sel inducer
CC1(C(=O)Nc2ccc3c(c2)OCO3)CCN1C(=O)Cc1cc(F)ccc1F (stereo not drawn),–,–,–
Cc1ccccc1NC(=O)C(C)OC(=O)CNS(=O)(=O)c1ccc(C#N)cc1 (stereo not drawn),–,–,–
O=C(N[C@H]1CC[C@H](CCNS(=O)(=O)c2ccc(F)cc2)O[C@@H]1CO)C1CCCC1,–,32,–
CCN(CC)C(=O)[C@H]1C[C@H](CC(=O)NC(C)(C)C)C(=O)N2CCc3c([nH]c4cc(-c5ccco5)ccc34)[C@]12C,–,–,–
C[C@H](CO)N1C[C@H](C)[C@H](CN(C)C)Oc2cc(-c3ccncc3)ccc2S1(=O)=O,–,–,–
O=C(C[C@H]1CC[C@H]2[C@@H](COC[C@@H](O)CN2Cc2ccncc2)O1)NCc1ccncc1,–,–,–
CCC(C)(C)C1CCC(=NNS(=O)(=O)c2ccc(C)c([N+](=O)[O-])c2)CC1 (stereo not drawn),18,–,–
Cc1cc(C)n(-c2ccc(C(=O)NCC(c3ccco3)N3CCCC3)cc2)n1 (stereo not drawn),–,–,·
CCCCNC(=O)C1(C)CCN1C(=O)c1ccncc1 (stereo not drawn),·,–,·
C[C@@H]1CN([C@H](C)CO)C(=O)c2cccc(NS(=O)(=O)c3cn(C)cn3)c2O[C@@H]1CN(C)C(=O)Nc1ccc(F)cc1,–,–,–
CCOC(=O)N1CCN(C(=S)Nc2cc(S(=O)(=O)N3CCOCC3)ccc2Cl)CC1,–,–,–
N#C[C@H]1[C@H](c2ccc(C#CC3CCCC3)cc2)[C@H](CO)N1S(=O)(=O)c1ccccc1,·,–,–
COc1ccc(NC(=O)Nc2ccc3c(c2)C(=O)N([C@H](C)CO)C[C@H](C)[C@H](CN(C)S(=O)(=O)c2ccc(F)cc2)OCCCC[C@@H](C)O3)cc1,–,–,·
C[C@H]1CN([C@@H](C)CO)C(=O)Cc2cc(NC(=O)C3CCCCC3)ccc2O[C@@H]1CN(C)Cc1ccc(C(F)(F)F)cc1,–,39,–
CCN(C(=O)COc1ncnc2sccc12)c1ccccc1,–,–,·
O=C(C1CCC(=O)N(C2CCCC2)C1)N1CCN(c2ccccc2Cl)CC1 (stereo not drawn),–,–,·
CC1Cc2ccccc2N1CC(=O)Nc1ccc(S(=O)(=O)N(C)C)cc1 (stereo not drawn),–,–,–
COc1ccc(N2CCN(C(=O)COC(=O)c3nc(Cl)ccc3Cl)CC2)cc1,·,–,–
O=C(O)CCCCCN1C(=O)/C(=C/c2cn(-c3ccccc3)nc2-c2cccs2)SC1=S,·,–,–
Cc1nc(N(C)C)c2sc(=S)n(C)c2n1,·,37.6,·
O=C(CS(=O)c1ccc(F)cc1)Nc1ccccc1Cl (stereo not drawn),–,–,·
C[C@@H]1CCCCO[C@H](CN(C)C(=O)CCC(F)(F)F)[C@H](C)CN([C@@H](C)CO)C(=O)c2cc(NS(=O)(=O)c3ccc(Cl)cc3)ccc2O1,17!,–,–
COc1ccccc1CNC(=O)N/C=C/c1ccc(Cl)cc1,–,–,–
CN(C)c1ccc(C#Cc2ccc3cc(CCCO)oc(=O)c3c2)cc1,–,78,–
COc1ccc(S(=O)(=O)N[C@H]2CC[C@@H](CC(=O)NCCc3ccncc3)O[C@@H]2CO)cc1,–,–,–
SMILES,SIRT5 inh,DENV2 CPE,E-sel inducer
CCOc1ccc(NC(=S)NCc2ccco2)cc1,17.1,–,·
O=C(C[n+]1ccccc1)N1CCCc2ccccc21,·,–,·
COc1ccc(-c2ccc([C@H]3[C@H]4CN(S(=O)(=O)c5cccs5)CCCCN4[C@H]3CO)cc2)cc1,–,–,–
Cc1ccc(S(=O)(=O)N(C)C)cc1NC(=O)COC(=O)C1CCCC1,–,34,–
O=c1cc(Cl)[nH]c(=O)n1Cc1ccc(F)cc1,–,–,·
C[C@@H]1CN([C@H](C)CO)C(=O)CCCn2nncc2CO[C@@H]1CN(C)C(=O)c1ccc(N2CCN(C)CC2)cc1,–,–,–
O=C(/C=C\c1cccs1)N1CCN(Cc2ccc3c(c2)OCO3)CC1,–,–,–
Cc1ccccc1CN1CCN(Cc2ccc3cccc(F)c3n2)CC1CCO (stereo not drawn),36,–,·
O=C(CCn1c(=O)oc2ccccc21)Nc1cccc(Cl)c1,–,–,–
CC(=O)Nc1ccc(S(=O)(=O)Nc2nc3ccccc3nc2Nc2ccc(C(=O)O)c(O)c2)cc1,47,–,–
O=C(COC(=O)c1ccc(F)cc1Cl)NC1CCS(=O)(=O)C1 (stereo not drawn),–,–,·
Cc1ccc2cccc(OCc3ccccc3)c2n1,–,–,–
COc1ccc(-c2cc(C(=O)N3CCc4ccccc4C3)no2)cc1,·,–,–
CN(C)C(=O)[C@H]1[C@H](CO)[C@H]2Cn3c(ccc(-c4ccccc4F)c3=O)[C@H]2N1C(=O)C1CC1,–,–,–
O=[N+]([O-])c1cccc(C=Nc2cc3c(cc2Br)OCCO3)c1,–,44,·
CCOC(=O)C1=C(COC(=O)CNC(=O)c2ccc(C)cc2)NC(=O)NC1C (stereo not drawn),–,?,–
O=C(O)c1cnn(-c2ccccc2)c1-n1cccc1,–,–,–
C[C@@H]1CN([C@H](C)CO)S(=O)(=O)c2ccc(C#CC3CC3)cc2O[C@@H]1CN(C)Cc1ccncc1,–,–,–
O=C(O)C1CCCN1S(=O)(=O)c1ccc(Br)s1 (stereo not drawn) (tested in a mixture with another compound),–,·,·
CCOC(=O)Cc1nn(CC)c(=O)c2ccccc12,–,–,·
O=C(COc1ccccc1Cl)NNC(=O)c1ccc2nc[nH]c2c1,–,–,–
O=C(O)c1ccc(-n2cccc2/C=C2/NC(=O)N(c3cccc(Cl)c3)C2=O)cc1,–,–,–
Cc1ccsc1/C=N/NC(=S)NCCc1ccccc1,16,–,–
N#C[C@@H]1N[C@@H](CO)[C@H]1c1ccc(C#CC2CCCC2)cc1,–,21,–
C[C@@H]1CN([C@@H](C)CO)C(=O)Cc2cc(NC(=O)Nc3ccc(F)cc3)ccc2O[C@@H]1CN(C)C(=O)Nc1cccc2ccccc12,–,41,–
SMILES,SIRT5 inh,DENV2 CPE,E-sel inducer
COc1ccc(-c2ccc(C3[C@@H]4CN(S(=O)(=O)c5ccccc5C)C[C@H]3N4)cc2)cc1 (stereo partly drawn),·,31!,–
COc1ccc(S(=O)(=O)Nc2ccc3c(c2)C(=O)N([C@H](C)CO)C[C@H](C)[C@H](CN(C)Cc2ccc(-c4ccccc4)cc2)O3)cc1,–,–,–
CCOC(=O)c1ccc(NC(=O)C2=C(C)Nc3nc(CCCO)nn3C2c2cccc(C)c2)cc1 (stereo not drawn),·,73,·
O=C(NCC1OCCCN1S(=O)(=O)c1cc(F)ccc1F)C(=O)NC1CCCC1 (stereo not drawn),–,–,–
COc1ccccc1C#Cc1cnc2c(c1)C(=O)N([C@@H](C)CO)C[C@@H](C)[C@@H](CN(C)C)O2,–,–,–
CCCC(=O)Nc1ccc2nn(-c3ccc(OC)cc3)nc2c1,·,26,·
COc1ccc(CN(C)C[C@H]2Oc3ccc(NS(=O)(=O)c4ccc(F)cc4)cc3CC(=O)N([C@H](C)CO)C[C@H]2C)cc1,–,–,–
